Data as given in ChEMBL document CHEMBL1129071, “Probes for narcotic receptor-mediated phenomena. 21. Novel derivatives of 3-(1,2,3,4,5,11-hexahydro-3-methyl-2,6-methano-6H-azocino[4,5-b]indol- 6-yl)-phenols with improved delta opioid receptor selectivity” (J Med Chem, 1996).
pIC50: −log10 of the molar value.

Key:
[1] = biological target: Delta-type opioid receptor (Mus musculus, UniProt P32300); test: Agonistic activity towards Opioid receptor delta 1 as inhibitory activity towards electrically stimulated mouse vas deferens; type: functional, tissue-based
Outline: (§1)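 Electrically stimulated smooth muscle bioassay. Guinea pig ileum longitudinal muscle-myenteric plexus strips come from male Hartley guinea pigs (250–500 g); vas deferens from male ICR mice (25–40 g). Tissues sit in 37 °C oxygenated Krebs bicarbonate (Mg-free for MVD) at 1 g tension (0.5 g MVD). Stimulation is 0.1 Hz, 0.4 ms pulses (2 ms MVD), supramaximal voltage.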

[2] = biological target: Delta-type opioid receptor (Rattus norvegicus, UniProt P33533); test: Inhibition of [3H]- DADLE binding to Rat brain Opioid receptor delta 1
Mu-type opioid receptor [3] = biological target: T1, Mu-type opioid receptor (Rattus norvegicus, UniProt P33535); test: Compound was evaluated for Inhibition of Radio Ligand binding of [3H]- DAMGO at Rat brain Opioid receptor mu 1 binding site
Outline: (§2)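 Rat brain membranes labeled with [3H]DAMGO (1–3 nM), incubated 4 h at 25 °C in 50 mM Tris-HCl pH 7.4 with protease inhibitor cocktail. Nonspecific binding defined by 20 µM levallorphan. Displacement uses 8–10 test concentrations, run twice, diluted in 10 mM Tris pH 7.4 with 1 mg/mL BSA from 1 mM stocks containing 10% DMSO. IC50 and slope factor from curve fitting.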

Mu-type opioid receptor [4] = biological target: Mu-type opioid receptor (Cavia porcellus, UniProt P97266); test: Agonistic activity for Opioid receptor mu 1 as inhibitory activity towards electrically stimulated guinea pig ileum; type: functional, tissue-based; outline: as §1
[5] = Relative affinity for mouse vas deferens (delta receptor) and guinea pig ileum (mu receptor); type: tissue-based
Outline: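 GPI/MVD IC50 ratio from the electrically stimulated guinea pig ileum and mouse vas deferens bioassays. Both tissues are stimulated at 0.1 Hz and supramaximal voltage, with cumulative agonist dosing.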

Mu-type opioid receptor [6] = biological target: T1, Mu-type opioid receptor; test: Inhibition of [3H]- DAMGO binding to Rat brain Opioid receptor mu 1; outline: as §2
[7] = biological target: Kappa-type opioid receptor (Cavia porcellus, UniProt P41144); test: Inhibition of [3H]- U69,593 binding to Guinea pig Opioid receptor kappa 1
[8] = Relative affinity for […] opioid receptors
[9] = biological target: Mu-type opioid receptor (Cavia porcellus) (UniProt P97266); test: Agonistic activity (30 uM) towards mu opioid receptor was determined by evaluating the inhibitory activity towards electrically stimulated guinea pig ileum; type: functional, tissue-based; outline: as §1
[10] = biological target: Delta-type opioid receptor (Mus musculus) (UniProt P32300); test: Agonistic activity towards Opioid receptor delta 1 was determined by evaluating the inhibitory activity towards electrically stimulated mouse vas deferens; type: functional, tissue-based; settings: concentration not given here; outline: as §1
Chain of Delta-type opioid receptor (Mus musculus) (P32300 whole entry): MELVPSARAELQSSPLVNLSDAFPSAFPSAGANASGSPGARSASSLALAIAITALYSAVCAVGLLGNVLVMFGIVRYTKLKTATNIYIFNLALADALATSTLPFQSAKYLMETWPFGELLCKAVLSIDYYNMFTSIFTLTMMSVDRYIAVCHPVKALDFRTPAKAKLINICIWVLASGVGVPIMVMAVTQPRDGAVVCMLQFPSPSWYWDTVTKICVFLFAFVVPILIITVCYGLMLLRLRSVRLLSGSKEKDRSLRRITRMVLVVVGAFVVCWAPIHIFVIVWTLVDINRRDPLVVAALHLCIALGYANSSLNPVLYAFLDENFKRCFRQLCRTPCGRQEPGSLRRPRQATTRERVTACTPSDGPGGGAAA

Chain of Mu-type opioid receptor (Cavia porcellus, UniProt P97266) (P97266 whole entry): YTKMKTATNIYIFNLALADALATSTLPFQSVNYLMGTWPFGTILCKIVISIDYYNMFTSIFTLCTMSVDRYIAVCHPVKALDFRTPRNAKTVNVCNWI
T1 sequence (P33535 whole entry): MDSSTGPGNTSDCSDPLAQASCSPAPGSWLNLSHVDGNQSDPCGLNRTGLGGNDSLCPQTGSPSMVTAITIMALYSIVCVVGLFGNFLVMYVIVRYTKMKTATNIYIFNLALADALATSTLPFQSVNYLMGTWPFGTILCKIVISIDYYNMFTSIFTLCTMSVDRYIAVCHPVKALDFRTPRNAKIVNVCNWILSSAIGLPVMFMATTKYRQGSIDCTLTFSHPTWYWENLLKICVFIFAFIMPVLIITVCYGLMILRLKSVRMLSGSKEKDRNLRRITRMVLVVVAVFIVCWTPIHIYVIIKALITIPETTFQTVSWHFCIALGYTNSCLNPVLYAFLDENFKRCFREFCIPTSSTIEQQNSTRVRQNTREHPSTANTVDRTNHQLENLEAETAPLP
Chain of Kappa-type opioid receptor (P41144 whole entry): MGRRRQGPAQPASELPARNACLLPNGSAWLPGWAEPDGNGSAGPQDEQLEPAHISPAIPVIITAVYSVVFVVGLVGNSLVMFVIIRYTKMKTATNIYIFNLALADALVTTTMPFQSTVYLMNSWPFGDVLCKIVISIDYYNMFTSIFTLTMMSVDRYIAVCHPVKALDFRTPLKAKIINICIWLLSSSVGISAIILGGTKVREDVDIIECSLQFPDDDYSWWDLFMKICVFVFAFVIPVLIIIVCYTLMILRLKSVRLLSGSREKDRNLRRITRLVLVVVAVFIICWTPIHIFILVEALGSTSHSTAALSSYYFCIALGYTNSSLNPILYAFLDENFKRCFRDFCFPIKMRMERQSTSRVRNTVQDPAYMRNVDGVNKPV
Chain of Delta-type opioid receptor (Rattus norvegicus, UniProt P33533) (P33533 whole entry): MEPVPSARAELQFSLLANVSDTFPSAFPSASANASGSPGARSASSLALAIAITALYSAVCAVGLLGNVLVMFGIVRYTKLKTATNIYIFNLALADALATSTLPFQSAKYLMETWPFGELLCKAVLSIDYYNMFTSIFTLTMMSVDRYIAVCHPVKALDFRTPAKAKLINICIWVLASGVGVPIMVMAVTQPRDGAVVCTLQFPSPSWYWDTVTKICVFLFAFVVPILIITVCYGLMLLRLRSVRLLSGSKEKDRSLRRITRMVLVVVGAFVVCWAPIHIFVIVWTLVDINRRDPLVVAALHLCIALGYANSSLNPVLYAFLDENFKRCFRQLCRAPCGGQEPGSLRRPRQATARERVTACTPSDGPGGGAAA
Chain of Delta-type opioid receptor (Mus musculus, UniProt P32300) (P32300 whole entry): as the sequence (P32300 whole entry) above
Chain of Mu-type opioid receptor (Cavia porcellus) (P97266 whole entry): as the sequence (P97266 whole entry) above

CN1CC[C@]2(c3cccc(O)c3)C[C@H]1Cc1[nH]c3ccccc3c12
pIC50 [1]: 6.41 | pIC50 [2]: 8.25 | pIC50 (Mu-type opioid receptor [3]): 7.85 | pIC50 (Mu-type opioid receptor [4]): 5.63 | Ratio [5]: 6

COc1ccc2[nH]c3c(c2c1)C1(c2cccc(O)c2)CCN(C)C(C3)C1 (racemic) [listing 1 of 2 here]
pIC50 [1]: 5.36 | pIC50 [2]: 7.05 | pIC50 (Mu-type opioid receptor [6]): 7.62 | pIC50 [7]: < 6.00 | pIC50 (Mu-type opioid receptor [4]): 5.17

CN1CCC2(c3ccccc3)CC1Cc1[nH]c3ccccc3c12 (racemic)
pIC50 [2]: 5.71 | pIC50 [7]: < 5.00 | Ratio [8]: 5.08

CC(C)C[C@@H](NC(=O)[C@H](Cc1ccccc1)NC(=O)CNC(=O)[C@@H](C)NC(=O)[C@@H](N)Cc1ccc(O)cc1)C(=O)O [DADLE]
pIC50 [7]: 5.36

COc1ccc2c3c([nH]c2c1)C[C@@H]1C[C@@]3(c2cccc(O)c2)CCN1C
pIC50 [1]: 7.31 | pIC50 [2]: 8.43 | pIC50 (Mu-type opioid receptor [6]): 7.18 | inhibition [9]: 38% | pIC50 [7]: 5.93 | Ratio [8]: 314 | Ratio [5]: > 612

COc1ccc2c3c([nH]c2c1)CC1CC3(c2cccc(O)c2)CCN1C (racemic)
pIC50 [1]: 6.93 | pIC50 [2]: 8.20 | pIC50 (Mu-type opioid receptor [6]): 7.32 | pIC50 [7]: < 6.00 | pIC50 (Mu-type opioid receptor [4]): 6.06 | Ratio [8]: > 159 | Ratio [5]: 7.3

CN1CCC2(c3cccc(O)c3)CC(=O)CC1C2 (stereo not given)
Ratio [8]: 4.46

COc1cccc2c3c([nH]c12)CC1CC3(c2cccc(O)c2)CCN1C (single isomer, unassigned; (-)) [listing 1 of 2 here]
pIC50 [1]: 6.78 | pIC50 [2]: 8.36 | pIC50 (Mu-type opioid receptor [6]): 7.53 | pIC50 [7]: 5.75 | pIC50 (Mu-type opioid receptor [4]): 5.54

COc1ccc2[nH]c3c(c2c1)C1(c2cccc(O)c2)CCN(C)C(C3)C1 (stereo in doubt; (-)-11) [listing 1 of 2 here]
pIC50 [2]: 6.84 | pIC50 (Mu-type opioid receptor [6]): 6.32 | pIC50 [7]: < 5.60 | pIC50 (Mu-type opioid receptor [4]): 4.59

COc1cccc2c3c([nH]c12)CC1CC3(c2cccc(O)c2)CCN1C (racemic) [listing 1 of 2 here]
pIC50 [1]: 6.57 | pIC50 [2]: 8.06 | pIC50 (Mu-type opioid receptor [6]): 7.54 | pIC50 [7]: 5.40 | pIC50 (Mu-type opioid receptor [4]): 5.71

COc1ccc2[nH]c3c(c2c1)C1(c2cccc(O)c2)CCN(C)C(C3)C1 (stereo in doubt; (-)-11) [listing 2 of 2 here]
inhibition [10]: 0% | Ratio [8]: 17.4

CN1CCC2(c3cccc(O)c3)CC(=O)CC1C2 (racemic)
Ratio [8]: 2.81

C=CCN1C[C@H](C)N([C@H](c2ccc(C(=O)N(CC)CC)cc2)c2cccc(OC)c2)C[C@H]1C [SNC-80]
pIC50 (Mu-type opioid receptor [6]): 5.61 | pIC50 [7]: < 6.00 | pIC50 (Mu-type opioid receptor [4]): 5.26

COc1cccc2c3c([nH]c12)CC1CC3(c2cccc(O)c2)CCN1C (single isomer, unassigned; (-)) [listing 2 of 2 here]
Ratio [8]: 402 | Ratio [5]: 17.5

COc1ccc2[nH]c3c(c2c1)C1(c2cccc(O)c2)CCN(C)C(C3)C1 (racemic) [listing 2 of 2 here]
Ratio [8]: 11.1 | Ratio [5]: 1.5

COc1cccc2c3c([nH]c12)CC1CC3(c2cccc(O)c2)CCN1C (racemic) [listing 2 of 2 here]
Ratio [8]: 455 | Ratio [5]: 7.2
